In ChEMBL document CHEMBL5634200, “Discovery of the First Potent DYRK2 Proteolysis Targeting Chimera Degraders” (ACS Med Chem Lett, 2024):
Blank lines part the entries; values can stand above or below the molecule they belong to. Calls of active or inactive are those of the source. The rule behind the calls is not given here.

How the values were obtained:
[1] = target: T1, Protein cereblon/Dual specificity tyrosine-phosphorylation-regulated kinase 2 (Homo sapiens, UniProt Q92630+Q96SW2); assay: PROTAC activity at CRBN/DYRK2 in human HeLa cells assessed as induction of DYRK2 degradation at 5 to 10 uM incubated for 24 hrs by Western blot analysis; assay type: cell-based; conditions: dose 5-10 µM
Procedure, shortened: (§1)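 HeLa cells treated 24 h (one series at 10 and 20 μM, another at 5 and 10 μM); DYRK2 immunoblotted with GAPDH loading reference; band quantitation as mean ± SEM of three independent replicates, one-way ANOVA.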

[2] = target: T2, Dual specificity tyrosine-phosphorylation-regulated kinase 2 (Homo sapiens, UniProt Q92630); assay: Binding affinity to DYRK2 (unknown origin) assessed as dissociation constant by SPR analysis
T2 sequence (Q92630 whole entry): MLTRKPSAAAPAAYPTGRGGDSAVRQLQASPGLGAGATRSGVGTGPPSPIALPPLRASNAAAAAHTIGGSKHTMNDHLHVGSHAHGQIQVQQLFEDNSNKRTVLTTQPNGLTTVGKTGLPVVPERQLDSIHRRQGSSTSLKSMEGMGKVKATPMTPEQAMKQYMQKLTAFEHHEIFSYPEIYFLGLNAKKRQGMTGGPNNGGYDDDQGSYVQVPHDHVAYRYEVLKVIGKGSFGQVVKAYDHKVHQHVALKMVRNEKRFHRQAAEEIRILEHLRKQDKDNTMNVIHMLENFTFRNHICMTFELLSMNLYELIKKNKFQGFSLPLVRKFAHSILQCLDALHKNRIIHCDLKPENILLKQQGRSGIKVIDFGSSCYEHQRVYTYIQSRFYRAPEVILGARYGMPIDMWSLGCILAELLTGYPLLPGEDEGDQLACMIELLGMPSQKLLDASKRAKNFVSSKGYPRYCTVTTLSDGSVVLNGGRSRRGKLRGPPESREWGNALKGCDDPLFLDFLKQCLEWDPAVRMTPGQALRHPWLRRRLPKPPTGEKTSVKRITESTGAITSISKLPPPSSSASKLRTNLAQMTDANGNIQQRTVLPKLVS

[3] = target: T1, Protein cereblon/Dual specificity tyrosine-phosphorylation-regulated kinase 2; assay: PROTAC activity at CRBN/DYRK2 in human MDA-MB-231 cells assessed as reduction in DYRK2 degradation level at 10 uM preincubated with MG132 for 2 hrs followed by compound addition and further incubated for 12 hrs by Western blot analysis; assay type: cell-based
Procedure, shortened: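 MM231 cells pretreated 2 h with 10 μM MG132 (UPS inhibitor) before compound for 12 h; DYRK2 Western blot with GAPDH reference, three independent replicates, one-way ANOVA.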

[4] = target: T1, Protein cereblon/Dual specificity tyrosine-phosphorylation-regulated kinase 2; assay: PROTAC activity at CRBN/DYRK2 in human MDA-MB-231 cells assessed as decrease in p53 phosphorylation at Ser46 residue at 5 to 20 uM incubated for 12 hrs by Western blot analysis; assay type: cell-based; conditions: dose 5-20 µM
Procedure, shortened: (§2)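 MM231 cells exposed 12 h across 1.25 to 20 μM; phospho-p53 (Ser46) and phospho-c-Myc (Ser62) immunoblotted, GAPDH loading reference; mean ± SEM of three independent replicates, one-way ANOVA.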

[5] = target: T1, Protein cereblon/Dual specificity tyrosine-phosphorylation-regulated kinase 2; assay: PROTAC activity at CRBN/DYRK2 in human MDA-MB-231 cells assessed as induction of DYRK2 degradation incubated for 24 hrs by Western blot analysis; assay type: cell-based
Procedure, shortened: (§3)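 MM231 cells given graded concentrations for 24 h; DYRK2 Western blot with GAPDH loading reference, three independent replicates (mean ± SEM); DC50 taken from concentration–degradation data.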

[6] = target: T1, Protein cereblon/Dual specificity tyrosine-phosphorylation-regulated kinase 2; assay: PROTAC activity at CRBN/DYRK2 in human HeLa cells assessed as induction of DYRK2 degradation at 2.5 to 40 uM incubated for 24 hrs by Western blot analysis; assay type: cell-based; conditions: dose 2.5-40 µM
Procedure, shortened: (§4)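 HeLa cells exposed to graded concentrations for 24 h; DYRK2 Western blot normalised to GAPDH, three independent replicates (mean ± SEM); DC50 derived from concentration series.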

[7] = target: T1, Protein cereblon/Dual specificity tyrosine-phosphorylation-regulated kinase 2; assay: PROTAC activity at CRBN/DYRK2 in human HeLa cells assessed as decrease in DYRK2 level by measuring reduction in fluorescence intensity at 5 to 10 uM incubated for 12 hrs by immunofluorescence based confocal laser scanning microscopy; assay type: cell-based; conditions: dose 5-10 µM
Procedure, shortened: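 HeLa cells treated 5 and 10 μM for 12 h; DYRK2 immunostained, Cy3 fluorescence intensity read by confocal laser scanning microscopy and quantified.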

[8] = target: T1, Protein cereblon/Dual specificity tyrosine-phosphorylation-regulated kinase 2; assay: PROTAC activity at CRBN/DYRK2 in human MDA-MB-231 cells assessed as decrease in c-Myc phosphorylation at Ser62 residue at 5 to 20 uM incubated for 12 hrs by Western blot analysis; assay type: cell-based; conditions: dose 5-20 µM; procedure, shortened: as §2
[9] = target: T1, Protein cereblon/Dual specificity tyrosine-phosphorylation-regulated kinase 2; assay: PROTAC activity at CRBN/DYRK2 in human MDA-MB-231 cells assessed as reduction of DYRK2 protein level at 5 uM incubated for 12 hrs in presence of 3,5-bis(2-bromobenzylidene)piperidin-4-one by Western blot analysis; assay type: cell-based
[10] = target: T1, Protein cereblon/Dual specificity tyrosine-phosphorylation-regulated kinase 2; assay: PROTAC activity at CRBN/DYRK2 in human HeLa cells assessed as induction of DYRK2 degradation incubated for 24 hrs by Western blot analysis; assay type: cell-based; procedure, shortened: as §4
[11] = target: T1, Protein cereblon/Dual specificity tyrosine-phosphorylation-regulated kinase 2; assay: PROTAC activity at CRBN/DYRK2 in human MDA-MB-231 cells assessed as decrease in DYRK2 level at 2.5 to 10 uM incubated for 12 hrs by flow cytometry analysis; assay type: cell-based; conditions: dose 5-10 µM, in the assay text read “5 to 10 uM” for “2.5 to 10 uM”
Procedure, shortened: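 MM231 cells treated 12 h; DYRK2 immunostaining quantified by flow cytometry as FITC-A channel fluorescence intensity.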

MDA-MB-231 = assay: Antiproliferative activity against human MDA-MB-231 cells assessed as inhibition of cell proliferation by CCK-8 assay; assay type: functional, cell-based
[12] = target: T1, Protein cereblon/Dual specificity tyrosine-phosphorylation-regulated kinase 2; assay: PROTAC activity at CRBN/DYRK2 in human MDA-MB-231 cells assessed as induction of DYRK2 degradation at 2.5 to 40 uM incubated for 24 hrs by Western blot analysis; assay type: cell-based; conditions: dose 2.5-40 µM; procedure, shortened: as §3
[13] = target: T1, Protein cereblon/Dual specificity tyrosine-phosphorylation-regulated kinase 2; assay: PROTAC activity at CRBN/DYRK2 in human MDA-MB-231 cells assessed as increase in ubiquitination of DYRK2 at 10 uM incubated for 12 hrs by coimmunoprecipitation analysis; assay type: cell-based
Procedure, shortened: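 MM231 cells pretreated with 10 μM MG132 for 2 h, then compound for 12 h; DYRK2 and ubiquitin examined by co-immunoprecipitation.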

[14] = target: T1, Protein cereblon/Dual specificity tyrosine-phosphorylation-regulated kinase 2; assay: PROTAC activity at CRBN/DYRK2 in human HeLa cells assessed as decrease in DYRK2 level at 5 uM by Western blot analysis; assay type: cell-based; conditions: time 3-24 hrs, TDE = time-dependent effect
Procedure, shortened: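 HeLa cells held at 5 μM over a time course (3 to 24 h); DYRK2 immunoblot normalised to GAPDH, quantified from three independent replicates, one-way ANOVA.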

[15] = target: T1, Protein cereblon/Dual specificity tyrosine-phosphorylation-regulated kinase 2; assay: PROTAC activity at CRBN/DYRK2 in human HeLa cells assessed as induction of DYRK2 degradation at 10 to 20 uM incubated for 24 hrs by Western blot analysis; assay type: cell-based; conditions: dose 10-20 µM; procedure, shortened: as §1
[16] = target: T2, Dual specificity tyrosine-phosphorylation-regulated kinase 2; assay: Inhibition of human recombinant DYRK2 using KKISGRLSPIMTEQ as substrate incubated for 60 mins in the presence of ATP by ADP-Glo kinase assay
[17] = target: T1, Protein cereblon/Dual specificity tyrosine-phosphorylation-regulated kinase 2; assay: PROTAC activity at CRBN/DYRK2 in human HeLa cells assessed as reduction in DYRK2 protein level at 5 to 10 uM incubated for 12 hrs by Western blot analysis; assay type: cell-based; conditions: dose 5-10 µM

Compound: O=C(CN1C/C(=C\c2ccccc2Cl)C(=O)/C(=C/c2ccccc2Cl)C1)NCCOCCOCCNc1cccc2c1C(=O)N(C1CCC(=O)NC1=O)C2=O (centres undefined)
- Activity [1]: Active

Compound: O=C(CN1C/C(=C\c2ccccc2F)C(=O)/C(=C/c2ccccc2F)C1)NCCOCCOCCOCCNc1cccc2c1C(=O)N(C1CCC(=O)NC1=O)C2=O (centres undefined)
- Activity [1]: Active

Compound: O=C(CN1C/C(=C\c2ccccc2Br)C(=O)/C(=C/c2ccccc2Br)C1)NCCOCCOCCNc1cccc2c1C(=O)N(C1CCC(=O)NC1=O)C2=O (centres undefined)
- Activity [1]: Active

Compound: O=C(CN1C/C(=C\c2ccccc2Br)C(=O)/C(=C/c2ccccc2Br)C1)NCCOCCOCCOCCNc1cccc2c1C(=O)N(C1CCC(=O)NC1=O)C2=O (centres undefined)
- Kd [2]: 29.7 µM
- Activity [3]: inactive
- Activity [1]: Active
- Activity [4]: Active
- DC50 [5]: 1.61 µM
- Activity [6]: Active
- Activity [7]: Active
- Activity [8]: Active
- Activity [9]: inactive
- DC50 [10]: 3.26 µM
- Activity [11]: Active
- IC50 (MDA-MB-231): 9.1 µM
- Activity [12]: Active
- Activity [13]: Active
- Activity [14]: Tde

Compound: O=C(CN1C/C(=C\c2ccccc2Cl)C(=O)/C(=C/c2ccccc2Cl)C1)NCCOCCOCCOCCNc1cccc2c1C(=O)N(C1CCC(=O)NC1=O)C2=O (centres undefined)
- Activity [1]: Active

Compound: CN1C(=O)CCC(N2C(=O)c3cccc(NCCOCCOCCOCCNC(=O)CN4C/C(=C\c5ccccc5Br)C(=O)/C(=C/c5ccccc5Br)C4)c3C2=O)C1=O (centres undefined)
- Activity [17]: inactive

Next, values leading:

- Activity [15]: Active
Compound: COc1cc(/C=C/C(=O)CC(=O)/C=C/c2ccc(OC(=O)CCOCCOCCOCCNC(=O)COc3cccc4c3C(=O)N(C3CCC(=O)NC3=O)C4=O)c(OC)c2)ccc1O (centres undefined)

- Kd [2]: 7.9 µM
- IC50 [16]: 0.024 µM
- IC50 (MDA-MB-231): 4.2 µM
Compound: O=C1/C(=C/c2ccccc2Br)CNC/C1=C\c1ccccc1Br

- Kd [2]: 14.5 µM
- IC50 [16]: 0.01 µM
- IC50 (MDA-MB-231): > 20 µM
Compound: COc1cc(/C=C/C(=O)CC(=O)/C=C/c2ccc(O)c(OC)c2)ccc1O [CURCUMIN]

- Activity [15]: Active
Compound: COc1cc(/C=C/C(=O)CC(=O)/C=C/c2ccc(OC(=O)CCOCCOCCNC(=O)COc3cccc4c3C(=O)N(C3CCC(=O)NC3=O)C4=O)c(OC)c2)ccc1O (centres undefined)

- Activity [1]: Active
Compound: O=C(CN1C/C(=C\c2ccccc2F)C(=O)/C(=C/c2ccccc2F)C1)NCCOCCOCCNc1cccc2c1C(=O)N(C1CCC(=O)NC1=O)C2=O (centres undefined)
